Data from PMC3356098 (Frontiers in Endocrinology, 2012).

Target: RXFP2 (Homo sapiens, UniProt Q8WXD0)
Type: cell-based
Conditions: for agonist/antagonist character at RXFP2 (in words): cAMP reporter gene assay
How it was run: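 HEK-293T cells were co-transfected in 96-well format with RXFP2 and a pCRE–β-galactosidase reporter plasmid. They were exposed to increasing concentrations of test peptide for 6 h, then the medium was aspirated and the cells frozen at −80°C overnight before β-galactosidase was measured. Signals were normalised to the maximal native INSL3 response. Triplicates were run in three experiments, with pEC50 from a variable-slope sigmoidal fit.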

RXFP2, sequence (Q8WXD0 whole entry): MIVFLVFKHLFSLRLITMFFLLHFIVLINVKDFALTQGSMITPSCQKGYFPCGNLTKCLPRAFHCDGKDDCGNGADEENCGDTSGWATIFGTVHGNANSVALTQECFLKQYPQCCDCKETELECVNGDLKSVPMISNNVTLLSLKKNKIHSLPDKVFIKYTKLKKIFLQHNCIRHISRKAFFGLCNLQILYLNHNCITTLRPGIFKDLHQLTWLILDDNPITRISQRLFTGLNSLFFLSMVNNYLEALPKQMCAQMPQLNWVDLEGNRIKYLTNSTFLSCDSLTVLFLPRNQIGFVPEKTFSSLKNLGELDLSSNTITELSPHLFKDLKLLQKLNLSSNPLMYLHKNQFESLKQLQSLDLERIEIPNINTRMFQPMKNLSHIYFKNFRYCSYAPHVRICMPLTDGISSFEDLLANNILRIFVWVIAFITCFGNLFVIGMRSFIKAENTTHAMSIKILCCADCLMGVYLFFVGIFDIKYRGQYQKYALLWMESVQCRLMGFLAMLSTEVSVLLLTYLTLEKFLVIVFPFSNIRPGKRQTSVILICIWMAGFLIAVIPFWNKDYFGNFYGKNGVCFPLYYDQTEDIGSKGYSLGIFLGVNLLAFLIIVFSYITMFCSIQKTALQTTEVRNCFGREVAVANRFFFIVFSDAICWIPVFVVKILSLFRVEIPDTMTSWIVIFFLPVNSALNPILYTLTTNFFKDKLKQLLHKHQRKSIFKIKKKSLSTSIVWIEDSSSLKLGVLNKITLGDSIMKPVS

| Structure (SMILES) | agonist/antagonist character at RXFP2 (in words) | ability to stimulate cAMP activity in RXFP2 expressing cells (in concentrations up to 1 μM) |
| --- | --- | --- |
| CSCC[C@H](NC(=O)[C@H](CCC(=O)O)NC(=O)[C@@H]1CCCN1C(=O)[C@@H](NC(=O)[C@@H]1CCCN1)[C@@H](C)O)C(=O)N[C@@H](CCCNC(=N)N)C(=O)N[C@@H](CCC(=O)O)C(=O)N[C@@H](CCCCN)C(=O)N[C@@H](CC(C)C)C(=O)N[C@H]1CSSC[C@@H]2NC(=O)[C@@H](NC(=O)[C@H](CCCCN)NC(=O)[C@H](CC(N)=O)NC(=O)[C@H](C)NC(=O)[C@H](CC(C)C)NC(=O)[C@H](C)NC(=O)[C@H](CO)NC(=O)[C@H](Cc3ccc(O)cc3)NC(=O)[C@H](CC(C)C)NC(=O)[C@@H]3CCC(=O)N3)CSSC[C@H](NC(=O)CNC(=O)[C@H](C(C)C)NC(=O)[C@H](Cc3c[nH]cn3)NC2=O)C(=O)N[C@@H]([C@@H](C)O)C(=O)N[C@@H](CCCCN)C(=O)N[C@@H](CCCNC(=N)N)C(=O)N[C@@H](CO)C(=O)N[C@@H](CC(C)C)C(=O)N[C@@H](C)C(=O)N[C@@H](CCCNC(=N)N)C(=O)N[C@@H](Cc2ccccc2)C(=O)N[C@H](C(=O)O)CSSC[C@@H](C(=O)NCC(=O)NCC(=O)N2CCC[C@H]2C(=O)N[C@@H](CCCNC(=N)N)C(=O)N[C@@H](Cc2c[nH]c3ccccc23)C(=O)N[C@@H](CO)C(=O)N[C@H](C(=O)N[C@@H](CCC(=O)O)C(=O)N[C@@H](C)C(=O)O)[C@@H](C)O)NC(=O)[C@H](C(C)C)NC(=O)[C@H](CCCNC(=N)N)NC(=O)[C@H](C(C)C)NC(=O)[C@H](CC(C)C)NC(=O)[C@H](C)NC(=O)[C@H](CCCNC(=N)N)NC(=O)[C@H](C(C)C)NC(=O)[C@H](Cc2ccccc2)NC(=O)[C@H](Cc2c[nH]cn2)NC(=O)[C@H](Cc2c[nH]cn2)NC(=O)CNC1=O [H2-A/INSL3-B] | partial agonist | – |
| CSCC[C@H](NC(=O)[C@H](CCC(=O)O)NC(=O)[C@@H]1CCCN1C(=O)[C@@H](NC(=O)[C@@H]1CCCN1)[C@@H](C)O)C(=O)N[C@@H](CCCNC(=N)N)C(=O)N[C@@H](CCC(=O)O)C(=O)N[C@@H](CCCCN)C(=O)N[C@@H](CC(C)C)C(=O)N[C@H]1CSSC[C@@H]2NC(=O)[C@@H](NC(=O)[C@H](CC(C)C)NC(=O)[C@@H](NC(=O)[C@H](CCC(N)=O)NC(=O)[C@H](CC(C)C)NC(=O)[C@H](CC(=O)O)NC(=O)[C@@H]3CCC(=O)N3)[C@@H](C)O)CSSC[C@H](NC(=O)CNC(=O)[C@H](CC(=O)O)NC(=O)[C@H]([C@@H](C)O)NC2=O)C(=O)N[C@@H](CO)C(=O)N[C@@H](CCSC)C(=O)N[C@@H]([C@@H](C)O)C(=O)N[C@@H](CC(=O)O)C(=O)N[C@@H](CC(C)C)C(=O)N[C@@H](CO)C(=O)N[C@@H](C)C(=O)N[C@@H](CC(C)C)C(=O)N[C@H](C(=O)O)CSSC[C@@H](C(=O)NCC(=O)NCC(=O)N2CCC[C@H]2C(=O)N[C@@H](CCCNC(=N)N)C(=O)N[C@@H](Cc2c[nH]c3ccccc23)C(=O)N[C@@H](CO)C(=O)N[C@H](C(=O)N[C@@H](CCC(=O)O)C(=O)N[C@@H](C)C(=O)O)[C@@H](C)O)NC(=O)[C@H](C(C)C)NC(=O)[C@H](CCCNC(=N)N)NC(=O)[C@H](C(C)C)NC(=O)[C@H](CC(C)C)NC(=O)[C@H](C)NC(=O)[C@H](CCCNC(=N)N)NC(=O)[C@H](C(C)C)NC(=O)[C@H](Cc2ccccc2)NC(=O)[C@H](Cc2c[nH]cn2)NC(=O)[C@H](Cc2c[nH]cn2)NC(=O)CNC1=O [INSL5-A/INSL3-B] | high affinity antagonists | unable to stimulate cAMP |
